Laboratory results as given in ChEMBL document CHEMBL3244187, “Structure--activity relationships in cephalosporins prepared from penicillins. 2. Analogues of cephalexin substituted in the 3-methyl group” (J Med Chem, 1977).
In brackets after ≈: the same amount, converted by molar mass. Activity calls are given as the source filed them. No cut-off for these calls is given here.

How the values were obtained:
Shigella sonnei = assay: Antibacterial activity against Shigella sonnei after 18 hrs by serial dilution method; type: functional
Outline: (§1)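 MICs by serial dilution on nutrient agar. Inoculum 0.001 mL of undiluted overnight broth culture. Plates incubated at 37 °C for 18 h before reading.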

[1] = Drug level in mouse blood at 50 mg/kg, po after 2 hrs by microbiological assay; type: ADME, organism-based; parameters: dose 50 mg/kg, route oral; conditions: read-out: Drug uptake
Outline: (§2)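 Mice given a single 50 mg/kg dose by the route in the line. Groups of five killed at each time point and blood taken from the cut axilla, heparinized and stored at 4 °C. Blood assayed the same day by large-plate microbiological assay with Sarcina lutea NCTC 8340, overnight at 30 °C. Standards made in mouse blood, with pH 7.2 phosphate-buffered saline as diluent.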

Escherichia coli [2] = assay: Antibacterial activity against Escherichia coli 8 infected in po dosed mouse administered 1 hr post infection; type: functional
Outline: (§3)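 Infected mice were treated subcutaneously or orally. Protection is expressed as CD50 in mg/kg, as the total dose given.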

[3] = Drug level in mouse blood at 50 mg/kg, sc after 10 mins by microbiological assay; type: ADME, organism-based; parameters: dose 50 mg/kg, route subcutaneous; conditions: read-out: Drug uptake; outline: as §2
[4] = Drug level in mouse blood at 50 mg/kg, po after 1 hr by microbiological assay; type: ADME, organism-based; parameters: dose 50 mg/kg, route oral; conditions: read-out: Drug uptake; outline: as §2
[5] = Drug level in mouse blood at 50 mg/kg, sc after 1 hr by microbiological assay; type: ADME, organism-based; parameters: dose 50 mg/kg, route subcutaneous; conditions: read-out: Drug uptake; outline: as §2
Staphylococcus aureus [6] = assay: Antibacterial activity against Staphylococcus aureus Smith infected in po dosed mouse administered 1 hr and 5 hrs post infection; type: functional; outline: as §3
[7] = Drug level in mouse blood at 50 mg/kg, po after 4 hrs by microbiological assay; type: ADME, organism-based; parameters: dose 50 mg/kg, route oral; conditions: read-out: Drug uptake; outline: as §2
[8] = Drug level in mouse blood at 50 mg/kg, sc after 2 hrs by microbiological assay; type: ADME, organism-based; parameters: dose 50 mg/kg, route subcutaneous; conditions: read-out: Drug uptake; outline: as §2
Klebsiella aerogenes = assay: Antibacterial activity against Klebsiella aerogenes after 18 hrs by serial dilution method; type: functional; outline: as §1
[9] = Drug level in mouse blood at 50 mg/kg, po after 30 mins by microbiological assay; type: ADME, organism-based; parameters: dose 50 mg/kg, route oral; conditions: read-out: Drug uptake; outline: as §2
Escherichia coli [10] = assay: Antibacterial activity against Escherichia coli 8 infected in po dosed mouse administered 1 hr and 5 hrs post infection; type: functional; outline: as §3
Staphylococcus aureus [11] = assay: Antibacterial activity against Staphylococcus aureus Smith infected in po dosed mouse administered 1 hr post infection; type: functional; outline: as §3
Proteus mirabilis [12] = assay: Antibacterial activity against Proteus mirabilis 13 infected in sc dosed mouse administered 1 hr and 5 hrs post infection; type: functional; outline: as §3
[13] = Drug level in mouse blood at 50 mg/kg, sc after 20 mins by microbiological assay; type: ADME, organism-based; parameters: dose 50 mg/kg, route subcutaneous; conditions: read-out: Drug uptake; outline: as §2
Salmonella typhi = assay: Antibacterial activity against Salmonella typhi after 18 hrs by serial dilution method; type: functional, Salmonella enterica subsp. enterica serovar Typhi; conditions: Salmonella enterica
Outline: (§4)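 MICs by serial dilution on nutrient agar. Inoculum 0.001 mL of undiluted overnight broth culture. Plates incubated 18 h at 37 °C before reading. The S. aureus Russell strain produces β-lactamase and resists benzylpenicillin.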

[14] = Drug level in mouse blood at 50 mg/kg, sc after 30 mins by microbiological assay; type: ADME, organism-based; parameters: dose 50 mg/kg, route subcutaneous; conditions: read-out: Drug uptake; outline: as §2
Staphylococcus aureus [15] = assay: Antibacterial activity against beta-lactamase producing benzylpenicillin-resistant Staphylococcus aureus Russell after 18 hrs by serial dilution method; type: functional; outline: as §4
Proteus mirabilis [16] = assay: Antibacterial activity against Proteus mirabilis 13 infected in sc dosed mouse administered 1 hr post infection; type: functional; outline: as §3
Staphylococcus aureus [17] = assay: Antibacterial activity against Staphylococcus aureus Smith infected in sc dosed mouse administered 1 hr and 5 hrs post infection; type: functional; outline: as §3
Staphylococcus aureus [18] = assay: Antibacterial activity against Staphylococcus aureus Oxford after 18 hrs by serial dilution method; type: functional; outline: as §1
Escherichia coli [19] = assay: Antibacterial activity against Escherichia coli after 18 hrs by serial dilution method; type: functional; outline: as §1
[20] = Drug level in mouse blood at 50 mg/kg, po after 15 mins by microbiological assay
Escherichia coli [21] = assay: Antibacterial activity against Escherichia coli 8 infected in sc dosed mouse administered 1 hr post infection; type: functional; outline: as §3
[22] = Drug level in mouse blood at 50 mg/kg, sc after 4 hrs by microbiological assay; type: ADME, organism-based; parameters: dose 50 mg/kg, route subcutaneous; conditions: read-out: Drug uptake; outline: as §2
Escherichia coli [23] = assay: Antibacterial activity against Escherichia coli 8 infected in sc dosed mouse administered 1 hr and 5 hrs post infection; type: functional; outline: as §3
Proteus mirabilis [24] = assay: Antibacterial activity against Proteus mirabilis after 18 hrs by serial dilution method; type: functional; outline: as §1
Staphylococcus aureus [25] = assay: Antibacterial activity against Staphylococcus aureus Smith infected in sc dosed mouse administered 1 hr post infection; type: functional; outline: as §3
Pseudomonas aeruginosa = assay: Antibacterial activity against cephalosporin-resistant Pseudomonas aeruginosa after 18 hrs by serial dilution method; type: functional, organism-based; outline: as §4
Morganella morganii = assay: Antibacterial activity against cephalosporin-resistant Proteus morganii after 18 hrs by serial dilution method; type: functional, organism-based; outline: as §4
[26] = Drug level in mouse blood at 50 mg/kg, po after 10 mins by microbiological assay; type: ADME, organism-based; parameters: dose 50 mg/kg, route oral; conditions: read-out: Drug uptake; outline: as §2
[27] = Drug level in mouse blood at 50 mg/kg, po after 20 mins by microbiological assay; type: ADME, organism-based; parameters: dose 50 mg/kg, route oral; conditions: read-out: Drug uptake; outline: as §2
[28] = Drug level in mouse blood at 50 mg/kg, iv after 4 hrs by microbiological assay; type: ADME, organism-based; parameters: dose 50 mg/kg, route intravenous; conditions: read-out: Drug uptake; outline: as §2
[29] = Drug level in mouse blood at 50 mg/kg, iv after 1 hr by microbiological assay; type: ADME, organism-based; parameters: dose 50 mg/kg, route intravenous; conditions: read-out: Drug uptake; outline: as §2
Enterobacter cloacae = assay: Antibacterial activity against cephalosporin-resistant Enterobacter cloacae after 18 hrs by serial dilution method; type: functional, organism-based; outline: as §4
[30] = Drug level in mouse blood at 50 mg/kg, iv after 10 mins by microbiological assay; type: ADME, organism-based; parameters: dose 50 mg/kg, route intravenous; conditions: read-out: Drug uptake; outline: as §2
[31] = Drug level in mouse blood at 50 mg/kg, iv after 20 mins by microbiological assay; type: ADME, organism-based; parameters: dose 50 mg/kg, route intravenous; conditions: read-out: Drug uptake; outline: as §2
[32] = Drug level in mouse blood at 50 mg/kg, iv after 30 mins by microbiological assay; type: ADME, organism-based; parameters: dose 50 mg/kg, route intravenous; conditions: read-out: Drug uptake; outline: as §2
[33] = Drug metabolism in mouse assessed as metabolite level in urine by Sarcina lutea antibacterial assay; type: ADME
Outline: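 Urine from dosed mice run on paper strip chromatography in butanol-ethanol-water (4:1:5). Active zones located on agar plates seeded with Sarcina lutea.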

[34] = Drug level in mouse blood at 50 mg/kg, iv after 2 hrs by microbiological assay; type: ADME, organism-based; parameters: dose 50 mg/kg, route intravenous; conditions: read-out: Drug uptake; outline: as §2

Compound	MIC (Shigella sonnei) [µg/mL]	concentration at 2 h [1] [ng/mL]	CD50 (Escherichia coli [2]) [mg/kg]	concentration at 10 min [3] [ng/mL]	concentration at 1 h [4] [ng/mL]	concentration at 1 h [5] [ng/mL]	CD50 (Staphylococcus aureus [6]) [mg/kg]	concentration at 4 h [7] [ng/mL]	concentration at 2 h [8] [ng/mL]	MIC (Klebsiella aerogenes) [µg/mL]	concentration at 0.5 h [9] [ng/mL]	CD50 (Escherichia coli [10]) [mg/kg]	CD50 (Staphylococcus aureus [11]) [mg/kg]	CD50 (Proteus mirabilis [12]) [mg/kg]	concentration at 20 min [13] [ng/mL]	concentration at 0.5 h [14] [ng/mL]	CD50 (Proteus mirabilis [16]) [mg/kg]	CD50 (Staphylococcus aureus [17]) [mg/kg]	CD50 (Escherichia coli [21]) [mg/kg]	concentration at 4 h [22] [ng/mL]	other results
CC1=C(C(=O)O)N2C(=O)[C@@H](NC(=O)[C@H](N)c3ccccc3)[C@H]2SC1 [CEPHALEXIN ANHYDROUS]	5 (≈ 14.4 µM)	2500	8.5	27000	8300	3000	0.38	560	420	5 (≈ 14.4 µM)	21700	17	0.25	84	20500	13300	64	1	7.4	< 150	MIC (Salmonella typhi): 5 µg/mL (≈ 14.4 µM); MIC (Staphylococcus aureus [15]): 5 µg/mL (≈ 14.4 µM); MIC (Staphylococcus aureus [18]): 1.25 µg/mL (≈ 3.6 µM); MIC (Escherichia coli [19]): 12.5 µg/mL (≈ 36 µM); concentration at 0.25 h [20]: 23900 ng/mL; CD50 (Escherichia coli [23]): 17 mg/kg; MIC (Proteus mirabilis [24]): 12.5 µg/mL (≈ 36 µM); CD50 (Staphylococcus aureus [25]): 0.46 mg/kg
N[C@@H](C(=O)N[C@@H]1C(=O)N2C(C(=O)O)=C(Cc3ccc(C(=O)O)cc3)CS[C@H]12)c1ccccc1	–	2300	>1000	75200	2400	48000	28	1900	22000	2.5 (≈ 5.35 µM)	1600	2000	17	19	87400	68800	14	1.8	130	9300	Activity (Pseudomonas aeruginosa): inactive; Activity (Morganella morganii): inactive; concentration at 10 min [26]: < 1000 ng/mL; concentration at 20 min [27]: < 1000 ng/mL; concentration at 4 h [28]: 2400 ng/mL; concentration at 1 h [29]: 25400 ng/mL; Activity (Enterobacter cloacae): inactive; concentration at 10 min [30]: 70300 ng/mL; concentration at 20 min [31]: 48200 ng/mL; concentration at 0.5 h [32]: 39200 ng/mL; Drug metabolism [33]: metabolite_detected; concentration at 2 h [34]: 4500 ng/mL; CD50 (Escherichia coli [23]): 60 mg/kg; CD50 (Staphylococcus aureus [25]): 1.25 mg/kg
N[C@@H](C(=O)N[C@@H]1C(=O)N2C(C(=O)O)=C(Cc3cccc(C(=O)O)c3)CS[C@H]12)c1ccccc1	25 (≈ 53.5 µM)	1600	–	84200	1700	26200	–	550	13700	–	1800	–	–	–	64200	49600	–	–	–	1600	Activity (Pseudomonas aeruginosa): inactive; Activity (Morganella morganii): inactive; concentration at 10 min [26]: 870 ng/mL; concentration at 20 min [27]: 1050 ng/mL; Activity (Enterobacter cloacae): inactive; Drug metabolism [33]: metabolite_notdetected
